# Measurements reported in ChEMBL document CHEMBL1125209, “Boc-CCK-4 derivatives containing side-chain ureas as potent and selective CCK-a receptor agonists” (J Med Chem, 1991).
# pEC50, pIC50: −log10 of the molar value. *1 amine or outer side, *2 acyl side, *3 side chain or, on linkers, in order; H or OH if unused. Where a SMILES comes first, the peptide text is derived from it. Side-chain parts run from the residue outwards. [ ]: non-standard residue; d: D form. The star is where a group is joined. NH(2-CF3-phenyl) = FC(F)(F)c1ccccc1N*; NH(1-naphthyl) = c1ccc2c(N*)cccc2c1; NH(2,6-Me2-phenyl) = Cc1cccc(C)c1N*; NHPh(4-CF3) = FC(F)(F)c1ccc(N*)cc1; NH(3-Cl-phenyl) = Clc1cccc(N*)c1; NH(4-Cl-phenyl) = Clc1ccc(N*)cc1; hCit = NC(=O)NCCCC[C@H](N)C(=O)O; NH(4-Me-phenyl) = Cc1ccc(N*)cc1; NH(2-Me-phenyl) = Cc1ccccc1N*; X3 = O=[N+]([O-])c1ccccc1N*; hLys = NCCCCC[C@H](N)C(=O)O; NH(2-ClPh) = Clc1ccccc1N*; X9 = FC(F)(F)c1cccc(N*)c1; Orn = NCCC[C@H](N)C(=O)O; βNA = c1ccc2cc(N*)ccc2c1; X8 = Clc1ccc(N*)c(Cl)c1; 2Abz = Nc1ccccc1C(=O)O; Boc = CC(C)(C)OC(=O)*; NHcHex = C1CCC(N*)CC1; X1 = Clc1cccc(Cl)c1N*; CO = O=C([*:1])[*:2]; NHBn = c1ccc(CN*)cc1; X2 = CC(C)c1ccccc1N*; NHtBu = CC(C)(C)N*; X10 = Brc1ccccc1N*; X5 = Cc1cccc(N*)c1; X6 = COc1ccccc1N*
# Assays:
# [1] = molecular target: T1, Cholecystokinin receptor type A (Cavia porcellus, UniProt Q63931); assay: Binding affinity for Cholecystokinin type A receptor in guinea pig pancreas by using [125I]BH-CCK-8 as radioligand
# T1 sequence (Q63931 whole entry): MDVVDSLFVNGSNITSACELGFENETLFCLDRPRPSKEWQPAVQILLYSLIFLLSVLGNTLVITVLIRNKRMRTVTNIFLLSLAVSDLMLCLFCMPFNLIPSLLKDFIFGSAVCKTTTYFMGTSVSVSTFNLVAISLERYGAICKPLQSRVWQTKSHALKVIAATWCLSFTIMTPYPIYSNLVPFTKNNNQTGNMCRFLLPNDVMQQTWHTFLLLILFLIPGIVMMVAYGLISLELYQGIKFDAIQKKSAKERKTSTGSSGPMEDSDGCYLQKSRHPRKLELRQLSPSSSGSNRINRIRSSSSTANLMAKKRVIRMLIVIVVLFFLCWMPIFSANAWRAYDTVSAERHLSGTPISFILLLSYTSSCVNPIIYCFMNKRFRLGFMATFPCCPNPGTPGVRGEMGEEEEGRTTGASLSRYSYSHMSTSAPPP
# Cavia porcellus [2] = organism: Cavia porcellus; assay: Percentage response in phosphoinositide hydrolysis relative to maximal response elicited by CCK-8 in guinea pig pancreatic acini; assay type: functional
# Outline: (§1)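 Guinea pig pancreatic acini, phosphoinositide hydrolysis. […] Efficacy is expressed as % of the maximal response elicited by CCK-8. Each determination was run in duplicate with <5% sample variability. Means ±SE are given for three or more determinations.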
# Cavia porcellus [3] = organism: Cavia porcellus; assay: The compound was tested for effective concentration for amylase release in guinea pig pancreatic Acini; assay type: functional
# Outline: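 Amylase release from guinea pig pancreatic acini. […] Each determination was run in duplicate with <5% sample variability. Means ±SE are given where there were three or more determinations.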
# [4] = Selectivity ratio of IC50 measured in guinea pig cortex to that of IC50 for guinea pig pancreas; settings: Cavia porcellus
# [5] = molecular target: T1, Cholecystokinin receptor type A; assay: Binding affinity towards cholecystokinin type A receptor in guinea pig pancreas by using [125I]BH-CCK-8 as radioligand; assay type: tissue-based
# Outline: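 Radioligand displacement of [125I]Bolton-Hunter CCK-8, guinea pig pancreas (CCK-A) or cortex (CCK-B) membranes. […] Each determination was run in duplicate with <5% sample variability. Means ±SE are given where there were three or more determinations.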
# Cavia porcellus [6] = organism: Cavia porcellus; assay: Effective concentration for hydrolysis of phosphoinositide in guinea pig pancreatic Acini; assay type: functional; outline: as §1
SMILES,pIC50 [1],pEC50 (Cavia porcellus [3]),Selectivity [4],pIC50 [5],pEC50 (Cavia porcellus [6]),Max response (Cavia porcellus [2])
Cc1ccccc1NC(=O)NCCCCC[C@H](NC(=O)[C@H](Cc1c[nH]c2ccccc12)NC(=O)OC(C)(C)C)C(=O)N[C@@H](CC(=O)O)C(=O)N[C@@H](Cc1ccccc1)C(N)=O (Boc-W[hLys]([CO-NH(2-Me-phenyl)])DF-NH2),7.03,7.92,,,,83%
CC(C)(C)OC(=O)N[C@@H](Cc1c[nH]c2ccccc12)C(=O)N[C@@H](CCCC/N=C(\S)Nc1ccccc1Cl)C(=O)N[C@@H](CC(=O)O)C(=O)N[C@@H](Cc1ccccc1)C(N)=O,7.00,7.70,29,,,83%
CC(C)(C)OC(=O)N[C@@H](Cc1c[nH]c2ccccc12)C(=O)N[C@@H](CCCCNC(=O)Nc1ccc(Cl)cc1Cl)C(=O)N[C@@H](CC(=O)O)C(=O)N[C@@H](Cc1ccccc1)C(N)=O (Boc-WK([CO-X8])DF-NH2),,,,8.07,,
Cc1ccccc1/N=C(/S)NCCCC[C@H](NC(=O)[C@H](Cc1c[nH]c2ccccc12)NC(=O)OC(C)(C)C)C(=O)N[C@@H](CC(=O)O)C(=O)N[C@@H](Cc1ccccc1)C(N)=O,,,,6.66,,
CC(C)(C)NC(=O)NCCCC[C@H](NC(=O)[C@H](Cc1c[nH]c2ccccc12)NC(=O)OC(C)(C)C)C(=O)N[C@@H](CC(=O)O)C(=O)N[C@@H](Cc1ccccc1)C(N)=O (Boc-WK([CO-NHtBu])DF-NH2),6.77,7.38,33,,6.48,73%
CC(C)(C)OC(=O)N[C@@H](Cc1c[nH]c2ccccc12)C(=O)N[C@@H](CCCCNC(=O)Nc1cccc(Cl)c1)C(=O)N[C@@H](CC(=O)O)C(=O)N[C@@H](Cc1ccccc1)C(N)=O (Boc-WK([CO-NH(3-Cl-phenyl)])DF-NH2),7.29,8.36,,,,93%
CC(C)(C)OC(=O)N[C@@H](Cc1c[nH]c2ccccc12)C(=O)N[C@@H](CCCCNC(=O)NCc1ccccc1)C(=O)N[C@@H](CC(=O)O)C(=O)N[C@@H](Cc1ccccc1)C(N)=O (Boc-WK([CO-NHBn])DF-NH2),6.64,,,,,
CC(C)(C)OC(=O)N[C@@H](Cc1c[nH]c2ccccc12)C(=O)N[C@@H](CCCCNC(=O)Nc1c(Cl)cccc1Cl)C(=O)N[C@@H](CC(=O)O)C(=O)N[C@@H](Cc1ccccc1)C(N)=O (Boc-WK([CO-X1])DF-NH2),6.80,7.36,44,,6.51,66%
CC(C)(C)OC(=O)N[C@@H](Cc1c[nH]c2ccccc12)C(=O)N[C@@H](CCCCNC(=O)Nc1ccc(C(F)(F)F)cc1)C(=O)N[C@@H](CC(=O)O)C(=O)N[C@@H](Cc1ccccc1)C(N)=O (Boc-WK([CO-NHPh(4-CF3)])DF-NH2),6.77,,5,,,
CC(C)(C)OC(=O)N[C@@H](Cc1c[nH]c2ccccc12)C(=O)N[C@@H](CCCCNC(=O)NC1CCCCC1)C(=O)N[C@@H](CC(=O)O)C(=O)N[C@@H](Cc1ccccc1)C(N)=O (Boc-WK([CO-NHcHex])DF-NH2),,8.38,,,7.26,97%
COC(=O)c1ccccc1NC(=O)NCCCC[C@H](NC(=O)[C@H](Cc1c[nH]c2ccccc12)NC(=O)OC(C)(C)C)C(=O)N[C@@H](CC(=O)O)C(=O)N[C@@H](Cc1ccccc1)C(N)=O (Boc-WK([CO-2Abz-OMe])DF-NH2),7.47,,91,,,
CC(C)(C)OC(=O)N[C@@H](Cc1c[nH]c2ccccc12)C(=O)N[C@@H](CCCCNC(N)=O)C(=O)N[C@@H](CC(=O)O)C(=O)N[C@@H](Cc1ccccc1)C(N)=O (Boc-W[hCit]DF-NH2),4.92,,0.083,,,
"Cc1cccc(C)c1NC(=O)NCCCC[C@H](NC(=O)[C@H](Cc1c[nH]c2ccccc12)NC(=O)OC(C)(C)C)C(=O)N[C@@H](CC(=O)O)C(=O)N[C@@H](Cc1ccccc1)C(N)=O (Boc-WK([CO-NH(2,6-Me2-phenyl)])DF-NH2)",6.10,,,,6.04,40%
CC(C)(C)OC(=O)N[C@@H](Cc1c[nH]c2ccccc12)C(=O)N[C@@H](CCCCNC(=O)Nc1cccc(C(F)(F)F)c1)C(=O)N[C@@H](CC(=O)O)C(=O)N[C@@H](Cc1ccccc1)C(N)=O (Boc-WK([CO-X9])DF-NH2),7.23,,,,,
CC(C)(C)OC(=O)N[C@@H](Cc1c[nH]c2ccccc12)C(=O)N[C@@H](CCCCNC(=O)Nc1cccc2ccccc12)C(=O)N[C@@H](CC(=O)O)C(=O)N[C@@H](Cc1ccccc1)C(N)=O (Boc-WK([CO-NH(1-naphthyl)])DF-NH2),7.80,8.80,690,,7.85,103%
CSCC[C@H](NC(=O)[C@H](Cc1ccc(OS(=O)(=O)O)cc1)NC(=O)[C@@H](N)CC(=O)O)C(=O)NCC(=O)N[C@@H](Cc1c[nH]c2ccccc12)C(=O)N[C@@H](CCSC)C(=O)N[C@@H](CC(=O)O)C(=O)N[C@@H](Cc1ccccc1)C(N)=O [SINCALIDE],,9.33,,,8.92,
Cc1ccc(NC(=O)NCCCC[C@H](NC(=O)[C@H](Cc2c[nH]c3ccccc23)NC(=O)OC(C)(C)C)C(=O)N[C@@H](CC(=O)O)C(=O)N[C@@H](Cc2ccccc2)C(N)=O)cc1 (Boc-WK([CO-NH(4-Me-phenyl)])DF-NH2),,,,,6.85,91%
CC(C)(C)OC(=O)N[C@@H](Cc1c[nH]c2ccccc12)C(=O)N[C@@H](CCCC/N=C(\S)Nc1ccc(Cl)cc1)C(=O)N[C@@H](CC(=O)O)C(=O)N[C@@H](Cc1ccccc1)C(N)=O,6.57,,,,,
CC(C)(C)OC(=O)N[C@@H](Cc1c[nH]c2ccccc12)C(=O)N[C@@H](CCCCNC(=O)Nc1ccc(Cl)cc1)C(=O)N[C@@H](CC(=O)O)C(=O)N[C@@H](Cc1ccccc1)C(N)=O (Boc-WK([CO-NH(4-Cl-phenyl)])DF-NH2),7.22,8.02,,,,91%
CC(C)(C)OC(=O)N[C@@H](Cc1c[nH]c2ccccc12)C(=O)N[C@@H](CCCCNC(=O)Nc1ccc2ccccc2c1)C(=O)N[C@@H](CC(=O)O)C(=O)N[C@@H](Cc1ccccc1)C(N)=O (Boc-WK([CO-βNA])DF-NH2),,8.15,200,,6.85,79%

# More lines, main results first:
pIC50 [1],pEC50 (Cavia porcellus [3]),Selectivity [4],pIC50 [5],pEC50 (Cavia porcellus [6]),SMILES,Max response (Cavia porcellus [2])
,,,,8.34,CC(C)(C)OC(=O)N[C@@H](Cc1c[nH]c2ccccc12)C(=O)N[C@@H](CCCCNC(=O)Nc1ccccc1Cl)C(=O)N[C@@H](CC(=O)O)C(=O)N[C@@H](Cc1ccccc1)C(N)=O (Boc-WK([CO-NH(2-ClPh)])DF-NH2),91%
,,,,7.92,Cc1ccccc1NC(=O)NCCCC[C@H](NC(=O)[C@H](Cc1c[nH]c2ccccc12)NC(=O)OC(C)(C)C)C(=O)N[C@@H](CC(=O)O)C(=O)N[C@@H](Cc1ccccc1)C(N)=O (Boc-WK([CO-NH(2-Me-phenyl)])DF-NH2),101%
7.66,8.72,,,7.68,CC(C)(C)OC(=O)N[C@@H](Cc1c[nH]c2ccccc12)C(=O)N[C@@H](CCCCNC(=O)Nc1ccccc1[N+](=O)[O-])C(=O)N[C@@H](CC(=O)O)C(=O)N[C@@H](Cc1ccccc1)C(N)=O (Boc-WK([CO-X3])DF-NH2),100%
,,,,8.08,COc1ccccc1NC(=O)NCCCC[C@H](NC(=O)[C@H](Cc1c[nH]c2ccccc12)NC(=O)OC(C)(C)C)C(=O)N[C@@H](CC(=O)O)C(=O)N[C@@H](Cc1ccccc1)C(N)=O (Boc-WK([CO-X6])DF-NH2),100%
7.64,8.36,250,,,CC(C)c1ccccc1NC(=O)NCCCC[C@H](NC(=O)[C@H](Cc1c[nH]c2ccccc12)NC(=O)OC(C)(C)C)C(=O)N[C@@H](CC(=O)O)C(=O)N[C@@H](Cc1ccccc1)C(N)=O (Boc-WK([CO-X2])DF-NH2),85%
,,,,7.29,Cc1cccc(NC(=O)NCCCC[C@H](NC(=O)[C@H](Cc2c[nH]c3ccccc23)NC(=O)OC(C)(C)C)C(=O)N[C@@H](CC(=O)O)C(=O)N[C@@H](Cc2ccccc2)C(N)=O)c1 (Boc-WK([CO-X5])DF-NH2),95%
6.19,6.38,23,,,Cc1ccccc1NC(=O)NCCC[C@H](NC(=O)[C@H](Cc1c[nH]c2ccccc12)NC(=O)OC(C)(C)C)C(=O)N[C@@H](CC(=O)O)C(=O)N[C@@H](Cc1ccccc1)C(N)=O (Boc-W[Orn]([CO-NH(2-Me-phenyl)])DF-NH2),36%
8.10,9.11,,,8.21,CC(C)(C)OC(=O)N[C@@H](Cc1c[nH]c2ccccc12)C(=O)N[C@@H](CCCCNC(=O)Nc1ccccc1C(F)(F)F)C(=O)N[C@@H](CC(=O)O)C(=O)N[C@@H](Cc1ccccc1)C(N)=O (Boc-WK([CO-NH(2-CF3-phenyl)])DF-NH2),100%
8.44,,,,,CC(C)(C)OC(=O)N[C@@H](Cc1c[nH]c2ccccc12)C(=O)N[C@@H](CCCCNC(=O)Nc1ccccc1Br)C(=O)N[C@@H](CC(=O)O)C(=O)N[C@@H](Cc1ccccc1)C(N)=O (Boc-WK([CO-X10])DF-NH2),
